Measured values as given in ChEMBL document CHEMBL4196130, “3-(2-Carboxyethyl)indole-2-carboxylic Acid Derivatives: Structural Requirements and Properties of Potent Agonists of the Orphan G Protein-Coupled Receptor GPR17” (J Med Chem, 2018).
One block for each molecule: values may come before it. Active and inactive are the calls of the source. The calls are words filed in the database; no cut-off is given here.

Tests used:
[1] = target: T1, Uracil nucleotide/cysteinyl leukotriene receptor (Homo sapiens, UniProt Q13304); test: Agonist activity at human GPR17 expressed in human 1321N1 cells assessed as induction of calcium mobilization after 1 hr by Oregon Green BAPTA-1/AM dye-based fluorescence assay; format: functional, cell-based
T1 sequence (Q13304 whole entry): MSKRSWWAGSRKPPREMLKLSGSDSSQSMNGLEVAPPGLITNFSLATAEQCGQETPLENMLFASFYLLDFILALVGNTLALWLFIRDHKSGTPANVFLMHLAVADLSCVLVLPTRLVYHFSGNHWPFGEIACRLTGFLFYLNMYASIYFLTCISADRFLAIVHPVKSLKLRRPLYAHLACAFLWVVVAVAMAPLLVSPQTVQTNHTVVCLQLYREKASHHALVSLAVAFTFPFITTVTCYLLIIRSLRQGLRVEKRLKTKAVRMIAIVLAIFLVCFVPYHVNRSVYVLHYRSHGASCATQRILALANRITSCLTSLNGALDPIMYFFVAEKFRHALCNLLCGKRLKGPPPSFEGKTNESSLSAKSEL
How it was run: (§1)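 Stably transfected 1321N1 astrocytoma cells were trypsin/EDTA-harvested, held 45 min at 37°C, then loaded 1 h at 25°C in KRH buffer pH 7.4 with 3 µM Oregon Green BAPTA-1/AM and 1% Pluronic F127, washed, and plated at ~16,000 cells/well. Fluorescence was read at 520 nm for 30 s after compound injection. Efficacy was expressed relative to the maximum given by 10 µM MDL 29,951. EC50 came from concentration-response curves, run for compounds exceeding 50% stimulation at 10 µM. At least three independent experiments, each in duplicate.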

[2] = target: T1, Uracil nucleotide/cysteinyl leukotriene receptor; test: Agonist activity at human GPR17 expressed in human 1321N1 cells assessed as induction of calcium mobilization at >=10 uM after 1 hr by Oregon Green BAPTA-1/AM dye-based fluorescence assay relative to control; format: functional, cell-based
[3] = target: T1, Uracil nucleotide/cysteinyl leukotriene receptor; test: Agonist activity at human GPR17 expressed in human 1321N1 cells assessed as induction of calcium mobilization after 1 hr by Oregon Green BAPTA-1/AM dye-based fluorescence assay relative to MDL 29,951; format: functional, cell-based; how it was run: as §1
[4] = target: Uracil nucleotide/cysteinyl leukotriene receptor (Rattus norvegicus, UniProt Q09QM4); test: Agonist activity at rat GPR17 expressed in HEK293 cells assessed as induction of intracellular calcium mobilization by calcium 5-dye based assay; format: functional, cell-based
Chain of Uracil nucleotide/cysteinyl leukotriene receptor (Rattus norvegicus, UniProt Q09QM4) (Q09QM4 whole entry): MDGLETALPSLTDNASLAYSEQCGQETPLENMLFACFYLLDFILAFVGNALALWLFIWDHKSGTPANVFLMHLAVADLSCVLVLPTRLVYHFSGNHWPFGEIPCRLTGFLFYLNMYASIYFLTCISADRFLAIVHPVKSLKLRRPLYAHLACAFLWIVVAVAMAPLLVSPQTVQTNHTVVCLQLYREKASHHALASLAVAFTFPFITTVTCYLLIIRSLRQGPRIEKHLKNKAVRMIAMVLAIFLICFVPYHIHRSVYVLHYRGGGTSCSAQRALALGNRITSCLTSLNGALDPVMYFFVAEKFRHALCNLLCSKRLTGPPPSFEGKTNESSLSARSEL
How it was run: (§2)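 HEK293 cells expressing rat or mouse GPR17 were seeded at 60,000 cells/well on poly-D-lysine plates and loaded 40 min with Calcium 5 indicator dye. Calcium signals were read on a plate reader. EC50 was obtained by nonlinear regression of concentration-response data. Means ± SEM from 3 independent experiments.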

[5] = target: Uracil nucleotide/cysteinyl leukotriene receptor (Mus musculus, UniProt Q6NS65); test: Agonist activity at mouse GPR17 expressed in HEK293 cells assessed as induction of intracellular calcium mobilization by calcium 5-dye based assay; format: functional, cell-based; how it was run: as §2
Chain of Uracil nucleotide/cysteinyl leukotriene receptor (Mus musculus, UniProt Q6NS65) (Q6NS65 whole entry): as the sequence (Q09QM4 whole entry) above, with D2N, T6A, A15S, S270A counted along it

[6] = target: Uracil nucleotide/cysteinyl leukotriene receptor (Rattus norvegicus) (UniProt Q09QM4); test: Agonist activity at rat GPR17 expressed in HEK293 cells assessed as induction of intracellular calcium mobilization at 10 uM by calcium 5-dye based assay relative to MDL 29,951; format: functional, cell-based
Chain of Uracil nucleotide/cysteinyl leukotriene receptor (Rattus norvegicus) (Q09QM4 whole entry): as the sequence (Q09QM4 whole entry) above

[7] = target: Uracil nucleotide/cysteinyl leukotriene receptor (Mus musculus) (UniProt Q6NS65); test: Agonist activity at mouse GPR17 expressed in HEK293 cells assessed as induction of intracellular calcium mobilization at 10 uM by calcium 5-dye based assay relative to MDL 29,951; format: functional, cell-based
Chain of Uracil nucleotide/cysteinyl leukotriene receptor (Mus musculus) (Q6NS65 whole entry): as the sequence (Q09QM4 whole entry) above, with D2N, T6A, A15S, S270A counted along it

[8] = target: P2Y purinoceptor 1 (Homo sapiens) (UniProt P47900); test: Agonist activity at human P2Y1 receptor transfected in human 1321N1 cells assessed as induction of calcium mobilization after 30 mins in presence of ADP by fluo-4 dye based assay; format: functional, cell-based
Chain of P2Y purinoceptor 1 (Homo sapiens) (P47900 whole entry): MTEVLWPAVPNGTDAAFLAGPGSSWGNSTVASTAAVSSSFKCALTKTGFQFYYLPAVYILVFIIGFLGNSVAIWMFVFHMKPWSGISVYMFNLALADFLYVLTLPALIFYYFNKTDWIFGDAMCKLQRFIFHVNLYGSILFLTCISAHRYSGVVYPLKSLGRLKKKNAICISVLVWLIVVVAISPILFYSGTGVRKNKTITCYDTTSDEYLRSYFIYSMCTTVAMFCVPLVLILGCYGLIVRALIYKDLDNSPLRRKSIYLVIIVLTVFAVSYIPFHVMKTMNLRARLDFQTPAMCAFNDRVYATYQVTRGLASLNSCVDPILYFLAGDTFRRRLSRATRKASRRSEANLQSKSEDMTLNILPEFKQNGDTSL
How it was run: (§3)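 Calcium mobilization was measured in 1321N1 astrocytoma cells stably transfected with human P2Y1, P2Y2, P2Y4 or P2Y6 receptors, read on a Flexstation III microplate reader.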

P2Y purinoceptor 2 = P2Y purinoceptor 2 (Homo sapiens, UniProt P41231); test: Agonist activity at human P2Y2 receptor transfected in human 1321N1 cells assessed as induction of calcium mobilization after 30 mins in presence of UTP by fluo-4 dye based assay; format: functional, cell-based; how it was run: as §3
Chain of P2Y purinoceptor 2 (P41231 whole entry): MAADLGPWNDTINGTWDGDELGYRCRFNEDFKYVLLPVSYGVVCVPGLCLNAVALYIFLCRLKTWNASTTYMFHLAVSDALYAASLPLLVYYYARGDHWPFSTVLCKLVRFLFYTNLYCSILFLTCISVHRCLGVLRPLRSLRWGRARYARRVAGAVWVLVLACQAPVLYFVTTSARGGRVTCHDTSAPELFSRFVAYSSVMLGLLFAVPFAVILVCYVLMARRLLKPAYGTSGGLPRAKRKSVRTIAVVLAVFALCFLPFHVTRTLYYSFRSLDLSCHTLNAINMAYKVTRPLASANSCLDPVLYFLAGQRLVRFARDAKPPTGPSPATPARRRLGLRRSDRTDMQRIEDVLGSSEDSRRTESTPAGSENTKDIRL

[9] = target: P2Y purinoceptor 4 (Homo sapiens) (UniProt P51582); test: Agonist activity at human P2Y4 receptor transfected in human 1321N1 cells assessed as induction of calcium mobilization after 30 mins in presence of UTP by fluo-4 dye based assay; format: functional, cell-based; how it was run: as §3
Chain of P2Y purinoceptor 4 (Homo sapiens) (P51582 whole entry): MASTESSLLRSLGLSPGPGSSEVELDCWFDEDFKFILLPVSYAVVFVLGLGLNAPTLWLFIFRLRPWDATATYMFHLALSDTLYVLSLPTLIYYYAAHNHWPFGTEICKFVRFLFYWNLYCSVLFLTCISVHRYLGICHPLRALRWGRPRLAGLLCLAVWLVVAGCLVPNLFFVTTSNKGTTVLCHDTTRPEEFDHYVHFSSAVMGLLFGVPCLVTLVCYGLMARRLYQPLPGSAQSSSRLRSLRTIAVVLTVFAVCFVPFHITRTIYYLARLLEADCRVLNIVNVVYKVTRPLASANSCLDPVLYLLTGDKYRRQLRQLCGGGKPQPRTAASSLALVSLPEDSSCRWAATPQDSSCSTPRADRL

[10] = target: P2Y purinoceptor 6 (Homo sapiens) (UniProt Q15077); test: Agonist activity at human P2Y6 receptor transfected in human 1321N1 cells assessed as induction of calcium mobilization after 30 mins in presence of UDP by fluo-4 dye based assay; format: functional, cell-based; how it was run: as §3
Chain of P2Y purinoceptor 6 (Homo sapiens) (Q15077 whole entry): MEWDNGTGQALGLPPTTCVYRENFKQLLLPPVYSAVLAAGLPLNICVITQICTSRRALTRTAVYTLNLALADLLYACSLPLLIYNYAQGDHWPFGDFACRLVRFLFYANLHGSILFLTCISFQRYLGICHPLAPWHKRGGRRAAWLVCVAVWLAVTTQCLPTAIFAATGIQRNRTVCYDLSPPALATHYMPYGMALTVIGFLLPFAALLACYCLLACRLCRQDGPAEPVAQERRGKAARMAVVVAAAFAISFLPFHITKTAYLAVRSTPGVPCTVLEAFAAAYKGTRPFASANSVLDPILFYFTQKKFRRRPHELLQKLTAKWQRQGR

[11] = target: P2Y purinoceptor 12 (Homo sapiens) (UniProt Q9H244); test: Agonist activity at human P2Y12 receptor transfected in CHO cells assessed as induction of beta-arrestin translocation; format: functional, cell-based
Chain of P2Y purinoceptor 12 (Homo sapiens) (Q9H244 whole entry): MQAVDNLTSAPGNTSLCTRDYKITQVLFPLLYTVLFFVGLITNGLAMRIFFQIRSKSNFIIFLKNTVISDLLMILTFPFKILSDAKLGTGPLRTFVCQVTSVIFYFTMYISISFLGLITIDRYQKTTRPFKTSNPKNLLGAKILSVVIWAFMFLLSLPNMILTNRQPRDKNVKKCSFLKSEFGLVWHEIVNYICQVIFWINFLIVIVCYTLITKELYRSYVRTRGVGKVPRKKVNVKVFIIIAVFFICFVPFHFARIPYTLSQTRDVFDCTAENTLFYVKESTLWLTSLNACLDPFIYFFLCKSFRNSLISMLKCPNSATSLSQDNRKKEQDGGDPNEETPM
How it was run: (§4)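 β-Arrestin translocation assays were run in CHO cells stably transfected with human P2Y12 or P2Y14 receptors.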

[12] = target: T2, P2Y purinoceptor 14 (Homo sapiens) (UniProt Q15391); test: Agonist activity at human P2Y14 receptor transfected in CHO cells assessed as induction of beta-arrestin translocation; format: functional, cell-based; how it was run: as §4
T2 sequence (whole entry): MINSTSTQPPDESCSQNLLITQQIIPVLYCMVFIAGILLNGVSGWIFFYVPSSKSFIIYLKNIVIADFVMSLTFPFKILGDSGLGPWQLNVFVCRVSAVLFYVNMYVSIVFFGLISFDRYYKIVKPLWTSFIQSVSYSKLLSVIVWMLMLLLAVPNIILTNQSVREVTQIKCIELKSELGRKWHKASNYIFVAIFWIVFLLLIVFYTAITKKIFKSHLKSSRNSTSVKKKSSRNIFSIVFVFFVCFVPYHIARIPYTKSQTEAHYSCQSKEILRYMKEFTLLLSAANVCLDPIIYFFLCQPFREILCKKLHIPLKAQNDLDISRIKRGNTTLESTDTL

[13] = Selectivity ratio of EC50 for rat GPR17 expressed in HEK293 cells to EC50 for human GPR17 expressed in human 1321N1 cells; format: cell-based
[14] = Selectivity ratio of EC50 for mouse GPR17 expressed in HEK293 cells to EC50 for human GPR17 expressed in human 1321N1 cells; format: cell-based
[15] = target: T1, Uracil nucleotide/cysteinyl leukotriene receptor; test: Displacement of [3H]PSB-12150 from human GPR17 expressed in CHO cell membranes after 60 mins by liquid scintillation counting
How it was run: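 Membranes from CHO cells stably expressing human GPR17 were incubated 60 min at 25°C with 25 nM [3H]PSB-12150 (17 Ci/mmol), 10 mM MgCl2 and increasing test compound concentrations. Bound radioligand was separated by GF/B filtration and counted by liquid scintillation. Nonspecific binding was defined with 100 µM unlabeled PSB-12150. Ki came from the Cheng-Prusoff equation with KD 1190 nM. Three independent experiments in duplicate.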

[16] = target: T1, Uracil nucleotide/cysteinyl leukotriene receptor; test: Agonist activity at human GPR17 expressed in human 1321N1 cells assessed as induction of calcium mobilization at 30 uM after 1 hr by Oregon Green BAPTA-1/AM dye-based fluorescence assay relative to control; format: functional, cell-based
Homo sapiens = species: Homo sapiens; test: Selectivity ratio of EC50 for human P2Y2 receptor transfected in human 1321N1 cells to EC50 for human GPR17 expressed in human 1321N1 cells; format: cell-based
[17] = target: T1, Uracil nucleotide/cysteinyl leukotriene receptor; test: Agonist activity at human GPR17 expressed in human 1321N1 cells assessed as induction of calcium mobilization at >30 uM after 1 hr by Oregon Green BAPTA-1/AM dye-based fluorescence assay relative to control; format: functional, cell-based
Glutamate NMDA receptor = test: Displacement of [3H]CCP from NMDA receptor glutamate binding site in rat cortical and hippocampal membranes
[18] = target: T1, Uracil nucleotide/cysteinyl leukotriene receptor; test: Agonist activity at human GPR17 expressed in human 1321N1 cells assessed as induction of calcium mobilization at >10 uM after 1 hr by Oregon Green BAPTA-1/AM dye-based fluorescence assay relative to control; format: functional, cell-based

SMILES: O=C(O)CCc1c(C(=O)O)[nH]c2cccc(F)c12
- EC50 [1]: ≥ 10 µM
- Activity [2]: 44%

SMILES: O=C(O)CCc1c(C(=O)O)[nH]c2c(Cl)cccc12
- EC50 [1]: > 30 µM
- Activity [17]: 5%
- IC50 (Glutamate NMDA receptor): > 1000 µM

SMILES: CCCCCCOc1cc(Cl)cc2[nH]c(C(=O)O)c(CCC(=O)O)c12
- EC50 [1]: > 10 µM
- Activity [18]: 40%

SMILES: O=C(O)CCc1c(C(=O)O)[nH]c2ccc(Cl)cc12
- EC50 [1]: > 30 µM
- Activity [17]: 11%
- IC50 (Glutamate NMDA receptor): 35 µM

More lines, main results first:

- EC50 [1]: 0.115 µM
- Emax [3]: 62%
- EC50 [4]: 5.31 µM
- EC50 [5]: 5.51 µM
- Emax [6]: 53%
- Emax [7]: 28%
- Activity [8]: inactive
- Activity (P2Y purinoceptor 2): inactive
- Activity [9]: inactive
- Activity [10]: inactive
- Activity [11]: inactive
- Activity [12]: inactive
- Ki [15]: 1.5 µM
SMILES: CCCCCCOc1ccc2c(CCC(=O)O)c(C(=O)O)[nH]c2c1
- Ratio EC50 [13]: 34 to 48
- Ratio EC50 [14]: 34 to 48

- EC50 [1]: 30 µM
- Activity [16]: 52%
SMILES: O=C(O)CCc1c(C(=O)O)[nH]c2cccc(Cl)c12

- EC50 [1]: 0.067 µM
- Emax [3]: 95%
- EC50 [4]: 2.3 µM
- EC50 [5]: 3.03 µM
- Emax [6]: 77%
- Emax [7]: 59%
- Activity [8]: inactive
- EC50 (P2Y purinoceptor 2): ≥ 50 µM
- Activity [9]: inactive
- Activity [10]: inactive
- Activity [11]: inactive
- Activity [12]: inactive
- Ki [15]: 13.1 µM
SMILES: CCCCCCOc1cc(Cl)c2c(CCC(=O)O)c(C(=O)O)[nH]c2c1
- Ratio EC50 (Homo sapiens): > 700
- Ratio EC50 [13]: 34 to 48
- Ratio EC50 [14]: 34 to 48
